# Runt-CBFb FRET: inhibitors of human RUNX1 Runt domain binding to CBFb. 220,000 tested, 0.46% active. Q01196+Q13951. Cerulean-Runt/Venus-CBFb FRET ratio 530/480, 1 h. inhibition, % at 20 µM;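 active = inhibition over about 50% at 20 µM in the single-dose screen, limit read from the data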;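 note: 0% = DMSO wells and 100% = excess unlabeled CBFb competitor control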
# Target sequence (Q01196 whole entry, looked up, the tested form may be a part): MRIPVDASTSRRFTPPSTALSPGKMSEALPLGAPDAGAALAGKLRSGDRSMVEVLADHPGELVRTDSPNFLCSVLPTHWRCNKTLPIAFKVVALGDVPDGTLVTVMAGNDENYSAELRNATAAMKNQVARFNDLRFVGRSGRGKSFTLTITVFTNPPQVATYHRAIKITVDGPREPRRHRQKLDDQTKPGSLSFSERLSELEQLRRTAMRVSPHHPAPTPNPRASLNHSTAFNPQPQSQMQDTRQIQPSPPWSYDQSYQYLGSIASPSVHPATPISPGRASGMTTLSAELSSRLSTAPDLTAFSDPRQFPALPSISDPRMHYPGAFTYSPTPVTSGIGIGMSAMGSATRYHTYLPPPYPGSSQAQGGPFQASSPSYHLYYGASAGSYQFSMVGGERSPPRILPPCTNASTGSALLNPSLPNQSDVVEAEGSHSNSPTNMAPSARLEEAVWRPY
# Target sequence (Q13951 whole entry, looked up, the tested form may be a part): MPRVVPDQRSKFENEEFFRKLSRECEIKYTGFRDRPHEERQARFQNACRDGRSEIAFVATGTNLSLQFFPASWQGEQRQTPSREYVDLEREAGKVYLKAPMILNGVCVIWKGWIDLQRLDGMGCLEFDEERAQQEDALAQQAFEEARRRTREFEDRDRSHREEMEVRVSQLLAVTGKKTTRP
#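 System: Cerulean-labeled Runt domain protein | Quantity: 100 nM of each labeled protein | Schedule: 1 h compound exposure, room temperature | Detection: Fluorescence energy transfer, 422 nm excitation, 530/480 nm emission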
# RanGTP-Impb inh: disruptors of Ran-importin-beta complex formation – biochemical, FRET, CFP-Ran, YFP-importin-beta, homogeneous, primary screen | AID 2216 | 300,000 tested, 1.1% active | inhibition, % (test concentration not listed) | cell-free CFP-Ran/YFP-importin-beta FRET ratio;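 active = more than half of the replicate wells show a fall in the fluorescence ratio signal beyond about 16%, limit read from the data, passing the limit was not always enough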;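 note: 0% = DMSO wells and 100% = Ran loaded with GDP instead of GTP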
# MEX-5 binding: C. elegans MEX-5 TCR-2 RNA binding activity; Q9XUB2; MEX-5/FITC-TCR2 RNA binding, fluorescence polarization; active compounds read low; activity score (negative = inhibition of binding), % at 10 µM; 300,000 tested, 0.38% active; AID 1832;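 active = inhibition past about -25% in most replicates, and total fluorescence under double the plate's negative control median, limit read from the data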;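 note: 0% = DMSO and -100% = 5 µM competing unlabeled TCR2 RNA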
# Runt-SMMHC FRET: blocks binding of human RUNX1 Runt domain to CBFb-SMMHC. inhibition, % at 20 µM. 220,000 tested, 0.74% active. Cerulean-Runt/Venus-CBFb-SMMHC FRET ratio 530/480, 1 h;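 active = mean inhibition across duplicate retests at 20 µM reaching about 50%, limit read from the data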;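 note: 0% = DMSO wells and 100% = wells with excess untagged CBFb-SMMHC; inhibitors lower the FRET ratio by blocking Runt binding to CBFb-SMMHC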
# LANA-H2A inh: blocks KSHV LANA binding to histone H2A/H2B | Q9QR71 | inhibition, % (no concentration beside the values) | 320,000 tested, 0.6% active | AID 2629 | cell-free LANA-H2A/H2B peptide, fluorescence polarization; in the data active = inhibition mostly above about 10%, no sharp cut-off; inactive = mostly below about 6.7%
# EBV gp42 inh: inhibitors of Epstein-Barr virus glycoprotein 42; Q1HVG2; Fluorescence polarization binding assay, mP read-out; inhibition, % (tested at 21.74 µM); 220,000 tested, 0.42% active; in the data active = inhibition above about 50%
# * hit, by the source's call; ? = inconclusive; . = no result shown; ! = a repeat was not active. The list is not random: actives were taken first. Their share in the collection is about 2.4%.
SMILES,Runt-CBFb FRET,RanGTP-Impb inh,MEX-5 binding,Runt-SMMHC FRET,LANA-H2A inh,EBV gp42 inh
COc1cccc(Cl)c1NC(=O)N1CCN(c2ccnc3cc(Cl)ccc23)CC1,0,6,-3,-1,40*,-17
COc1ccc(CC(=O)Nc2nn(C)c3nc4c(C)cccc4cc23)cc1,11,6,2,72*,1,-7
O=C(CCc1ccccc1)NNc1cc(N2CCCCC2)nc(N2CCCCC2)n1,-5,71*,-2,-7,2,8
Cc1nc(S/C(=C/c2ccc(-c3cccc(Cl)c3)o2)C(=O)O)n[nH]1,13,4,-35*,-116,4,-33
CCCCCCc1cc2cc(C(=O)Nc3ccccc3)c(=O)oc2cc1O,113*,117*,2,58*,-1,-24
COc1ccc(OCC(=O)Nc2ccc(S(=O)(=O)N3CCOCC3)cc2)cc1,1,1,0,2,28*,-23
COC(=O)CC1=C(C(=O)OC)C(c2cc(OC)c(OC)cc2OC)C(C#N)=C(N)O1 (configuration not stated),3,3,1,-4,14*,-10
CCc1nn(CC(=O)NCCCc2ccccc2)c(=O)c2cc3cc(F)ccc3n12,.,5,0,.,0,.
CO/N=C(/CNC(=O)c1ccc(F)cc1)c1ccc(Cl)cc1,.,-1,0,-2,3,-3
COc1ccc(C(=O)NCCc2nnc3ccc(SCC(=O)NCc4ccc(F)cc4)nn23)cc1,.,4,0,.,0,.
N#Cc1cc(Cl)c(N2CCOCC2)cc1C#N,0,4,-1,-3,1,8
CC1C(=O)NN=C1C(=O)N/N=C\c1ccc(O)cc1O (configuration not stated),-6,1,-62*,-21,4,2
CSCC(C)N1CCC(n2nccc2NC(=O)c2ccccc2C)CC1 (configuration not stated),.,21*,-5,.,1,.
CS(=O)(=O)c1ccc(Cl)c(NC(=O)COC(=O)CCCN2C(=O)c3cccc4cccc(c34)C2=O)c1,.,25*,-1,.,-2,.
O=C(CCl)NCc1cc(-c2ccc(Cl)cc2)no1,0,?,-1,-1,-1,-2
CC(NC(=O)COC(=O)C1CCN(c2ccc(C(F)(F)F)cn2)CC1)c1ccc(F)cc1 (configuration not stated),.,.,.,.,17*,.
COc1ccc(NC(=O)CSc2nc3ncccc3[nH]2)cc1OC,-1,-1,-3,2,-1,1
CCOC(=O)c1cc2c(=O)n3ccccc3nc2n(CCOC)c1=NC(=O)c1ccncc1,62*,96*,-1,63*,1,-5
NC(=O)c1c(NC(=O)C2COc3ccccc3O2)sc2c1CCN(Cc1ccccc1)C2 (configuration not stated),110*,-3,-62*,137*,-1,-98
CCN1CCN(C(=O)c2cc3c(=O)n4ccccc4nc3n2Cc2ccccc2)CC1,5,.,.,13,.,.
CCCCNc1cc(NC(C)=O)cc2cc(OC)c(OC)cc12,4,21*,1,0,-10,.
COc1ccc(CNC(C)C(=O)Nc2ccc3ccccc3c2)cc1OC (configuration not stated),0,3,4,31,3,-7
N#C/C(=C/c1ccc(F)cc1)c1nnc(NC(=O)c2ccccc2)s1,2,-5,-3,81*,-6,-14
CC(Sc1nnc(C2CC2)n1C1CC1)C(=O)Nc1cccc(S(=O)(=O)N2CCOCC2)c1 (configuration not stated),.,.,.,.,18*,.
CCOc1cc(C(c2c(C)[nH][nH]c2=O)c2c(C)[nH][nH]c2=O)cc([N+](=O)[O-])c1O,.,-1,-68*,.,1,.
COc1cc2[nH]c(Cl)c([N+](=O)[O-])c2cc1OC,4,19*,-3,36,2,-7
COc1ccc(-c2csc(C)n2)cc1,2,0,1,4,-3,-10
COc1ccc2nc(NC(=O)Cn3cnc4ccccc4c3=O)sc2c1,-12,0,-1,3,177*,-61
CCN(CC)CCCN(Cc1cc2cc3c(cc2[nH]c1=O)OCO3)C(=S)NCCCN(C)C,.,1,1,.,-4,.
CCCC1CCC(=NNC(=O)OC(C)(C)C)CC1 (configuration not stated),2,1,0,-5,-2,-25
